{"data": "Published values pooled from the literature", "target": "Casein kinase I isoform delta (CSNK1D, Homo sapiens, UniProt P48730)", "Residues used in one study (P48730 1-294)": "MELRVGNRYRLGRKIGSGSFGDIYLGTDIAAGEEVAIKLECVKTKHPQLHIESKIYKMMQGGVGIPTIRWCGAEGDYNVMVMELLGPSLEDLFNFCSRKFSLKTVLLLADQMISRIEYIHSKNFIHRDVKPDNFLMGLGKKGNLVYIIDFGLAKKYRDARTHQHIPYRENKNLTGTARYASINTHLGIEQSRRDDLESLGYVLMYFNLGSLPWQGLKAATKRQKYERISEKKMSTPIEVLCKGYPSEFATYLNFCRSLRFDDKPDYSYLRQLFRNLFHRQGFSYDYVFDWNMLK", "note": "Protocols differ between the studies behind these lines."}
{"Compound": "c1cc(-c2cnn3cc(-c4ccc(OCCN5CCCCC5)cc4)cnc23)ccn1", "assay": "binding, SPR", "quantity": "kon", "result": "809000 M⁻¹ s⁻¹"}
{"Compound": "CCCCC(=O)Nc1ccc(-c2ccc3ncn(CCC)c(=O)c3c2)cn1", "assay": "binding, competition with immobilised ligand", "setting": "0.5 µM", "quantity": "remaining binding", "result": "87%"}
{"Compound": "COc1ccc2[nH]c3c4[nH]c5ccc(OC)cc5c4c4c(c3c2c1)C(=O)NC4=O", "assay": "binding", "setting": "1 µM", "quantity": "remaining binding", "result": "94%"}
{"Compound": "C1=C/COCc2cc(ccc2OCCN2CCCC2)Nc2nccc(n2)-c2cccc(c2)COC/1", "assay": "binding", "setting": "0.1 µM", "quantity": "remaining binding", "result": "100%"}
{"Compound": "C#Cc1cnc(Nc2ccnc(CO)c2)nc1Nc1ccccc1S(C)(=O)=NC#N (stereo not drawn)", "assay": "cell-free assay", "setting": "1 µM", "quantity": "remaining signal", "result": "100%"}
{"Compound": "C=CC(=O)N1CCC([C@@H]2CCNc3c(C(N)=O)c(-c4ccc(Oc5ccccc5)cc4)nn32)CC1", "assay": "enzyme activity, inhibitor", "setting": "1 µM", "quantity": "inhibition", "result": "8%"}
{"Compound": "c1cc(Nc2cc(C3CC3)n[nH]2)nc(Nc2ccc3nc[nH]c3c2)n1", "assay": "binding, SPR", "quantity": "kon", "result": "335000 M⁻¹ s⁻¹"}
{"Compound": "CC(C)S(=O)(=O)c1ccc2nccc(Nc3ccc4sc(C5CCCC5)nc4c3)c2c1", "assay": "enzyme activity, inhibitor", "setting": "1 µM", "quantity": "activity vs control", "result": "105%"}
{"Compound": "N#Cc1ccc(NC(=O)Nc2ccccc2)cc1", "assay": "cell-free assay, competition with immobilised ligand", "setting": "25 µM", "quantity": "remaining binding", "result": "100%"}
{"Compound": "Cc1ccc(NC(=O)c2ccnc(C(F)(F)F)c2)cc1-c1cc(OCCO)nc(N2CCOCC2)c1", "assay": "binding", "setting": "1 µM", "quantity": "remaining binding", "result": "99%"}
{"Compound": "CO[C@@H]1[C@H](N(C)C(=O)c2ccccc2)C[C@H]2O[C@]1(C)n1c3ccccc3c3c4c(c5c6ccccc6n2c5c31)C(=O)NC4", "assay": "enzyme activity, inhibitor", "setting": "1 µM", "quantity": "inhibition", "result": "0%"}
{"Compound": "COc1ccc2oc(-c3ccc4nc(N)oc4c3)c/c(=N\\c3ccccc3NC(=O)CCN)c2c1", "assay": "binding", "setting": "1 µM", "quantity": "remaining binding", "result": "119%"}
